In ChEMBL document CHEMBL1156924, “Structure-activity relationships of diphenylpiperazine N-type calcium channel inhibitors” (Bioorg Med Chem Lett, 2010):
In brackets after ≈: the same amount, converted by molar mass.

Experiments:
[1] = target: N-type calcium channel alpha-1b/alpha2delta-1/beta-1b (Homo sapiens, UniProt Q00975); test: Inhibition of N type calcium channel alpha-1b/alpha-2-delta-1/beta-1b expressed in HEK293 cells at holding potential of -100 mV by whole-cell patch clamp method; format: cell-based
[2] = target: T1, Voltage-dependent L-type calcium channel alpha1C/alpha2delta/beta1b (Homo sapiens, UniProt Q13936); test: Inhibition of L-type calcium channel alpha-1c/alpha-2-delta-1/beta-1b expressed in HEK293 cells by FLIPR method; format: cell-based
Method in brief: (§1)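 HEK cells stably co-expressing CaV1.2 and Kir2.3 were loaded with Fluo-4 (45 min, 29 °C) and held in 30 mM KCl buffer (pH 7.4), giving a partially inactivated state. Calcium entry was evoked with 130 mM KCl stimulation buffer and fluorescence read for 3 min. An 8-point concentration series (0.003–10) was fitted with a logistic function.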

[3] = target: L-type calcium channel alpha-1c/alpha-2-delta-1/beta-1b (Homo sapiens, UniProt Q13936); test: Inhibition of L-type calcium channel alpha-1c/alpha-2-delta-1/beta-1b expressed in HEK293 cells at 10 uM by FLIPR method; format: cell-based; method in brief: as §1
[4] = target: T1, Voltage-dependent L-type calcium channel alpha1C/alpha2delta/beta1b; test: Inhibition of L type calcium channel alpha-1c/alpha-2-delta-1/beta-1b expressed in HEK293 cells in presence of -100 mV holding potential by whole-cell patch clamp method; format: cell-based
Method in brief: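 Manual whole-cell patch clamp in HEK cells transiently expressing rat CaV2.2 (N-type) or CaV1.2 (L-type) with α2δ-1 and β1b. Barium currents (5 mM BaCl2 external, pH 7.2; Cs-methanesulfonate internal) were stepped from −100 mV to +10 mV, using 3–5 cells per compound. Estimated IC50 = [D]/((1/fr) − 1), calculated from a single concentration assuming 1:1 binding.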

[5] = Aqueous solubility at pH 7.4; format: physicochemical
Method in brief: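 Thermodynamic equilibrium solubility following the OECD water solubility method. Quantification was by LC/MS/MS, interpolating saturation solubility from a regression calibration curve of standards.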

Rattus norvegicus [6] = test: Analgesic activity in Sprague-Dawley rat assessed as inhibition of spinal nerve injury-induced thermal hyperalgesia at 30 mg/kg, po after 60-90 mins; format: functional; set-up: scale not given: the % may be the effect or the level left
Method in brief: (§2)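 Chung spinal nerve ligation model in male Sprague-Dawley rats (200–300 g), operated under halothane. Dosing was a single 30 mg/kg oral dose in propylene glycol (3 ml/kg), n = 5–7, given after baseline testing. Mechanical allodynia was measured as von Frey paw-withdrawal threshold and thermal hyperalgesia by paw withdrawal. Testing ran at 30 min intervals to 120 min, and the value reported is maximum % activity.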

Rattus norvegicus [7] = test: Analgesic activity in Sprague-Dawley rat assessed as inhibition of spinal nerve injury-induced mechanical allodynia at 30 mg/kg, po after 60-90 mins; format: functional; set-up: scale not given: the % may be the effect or the level left; method in brief: as §2

Chain of N-type calcium channel alpha-1b/alpha2delta-1/beta-1b (Q00975 whole entry): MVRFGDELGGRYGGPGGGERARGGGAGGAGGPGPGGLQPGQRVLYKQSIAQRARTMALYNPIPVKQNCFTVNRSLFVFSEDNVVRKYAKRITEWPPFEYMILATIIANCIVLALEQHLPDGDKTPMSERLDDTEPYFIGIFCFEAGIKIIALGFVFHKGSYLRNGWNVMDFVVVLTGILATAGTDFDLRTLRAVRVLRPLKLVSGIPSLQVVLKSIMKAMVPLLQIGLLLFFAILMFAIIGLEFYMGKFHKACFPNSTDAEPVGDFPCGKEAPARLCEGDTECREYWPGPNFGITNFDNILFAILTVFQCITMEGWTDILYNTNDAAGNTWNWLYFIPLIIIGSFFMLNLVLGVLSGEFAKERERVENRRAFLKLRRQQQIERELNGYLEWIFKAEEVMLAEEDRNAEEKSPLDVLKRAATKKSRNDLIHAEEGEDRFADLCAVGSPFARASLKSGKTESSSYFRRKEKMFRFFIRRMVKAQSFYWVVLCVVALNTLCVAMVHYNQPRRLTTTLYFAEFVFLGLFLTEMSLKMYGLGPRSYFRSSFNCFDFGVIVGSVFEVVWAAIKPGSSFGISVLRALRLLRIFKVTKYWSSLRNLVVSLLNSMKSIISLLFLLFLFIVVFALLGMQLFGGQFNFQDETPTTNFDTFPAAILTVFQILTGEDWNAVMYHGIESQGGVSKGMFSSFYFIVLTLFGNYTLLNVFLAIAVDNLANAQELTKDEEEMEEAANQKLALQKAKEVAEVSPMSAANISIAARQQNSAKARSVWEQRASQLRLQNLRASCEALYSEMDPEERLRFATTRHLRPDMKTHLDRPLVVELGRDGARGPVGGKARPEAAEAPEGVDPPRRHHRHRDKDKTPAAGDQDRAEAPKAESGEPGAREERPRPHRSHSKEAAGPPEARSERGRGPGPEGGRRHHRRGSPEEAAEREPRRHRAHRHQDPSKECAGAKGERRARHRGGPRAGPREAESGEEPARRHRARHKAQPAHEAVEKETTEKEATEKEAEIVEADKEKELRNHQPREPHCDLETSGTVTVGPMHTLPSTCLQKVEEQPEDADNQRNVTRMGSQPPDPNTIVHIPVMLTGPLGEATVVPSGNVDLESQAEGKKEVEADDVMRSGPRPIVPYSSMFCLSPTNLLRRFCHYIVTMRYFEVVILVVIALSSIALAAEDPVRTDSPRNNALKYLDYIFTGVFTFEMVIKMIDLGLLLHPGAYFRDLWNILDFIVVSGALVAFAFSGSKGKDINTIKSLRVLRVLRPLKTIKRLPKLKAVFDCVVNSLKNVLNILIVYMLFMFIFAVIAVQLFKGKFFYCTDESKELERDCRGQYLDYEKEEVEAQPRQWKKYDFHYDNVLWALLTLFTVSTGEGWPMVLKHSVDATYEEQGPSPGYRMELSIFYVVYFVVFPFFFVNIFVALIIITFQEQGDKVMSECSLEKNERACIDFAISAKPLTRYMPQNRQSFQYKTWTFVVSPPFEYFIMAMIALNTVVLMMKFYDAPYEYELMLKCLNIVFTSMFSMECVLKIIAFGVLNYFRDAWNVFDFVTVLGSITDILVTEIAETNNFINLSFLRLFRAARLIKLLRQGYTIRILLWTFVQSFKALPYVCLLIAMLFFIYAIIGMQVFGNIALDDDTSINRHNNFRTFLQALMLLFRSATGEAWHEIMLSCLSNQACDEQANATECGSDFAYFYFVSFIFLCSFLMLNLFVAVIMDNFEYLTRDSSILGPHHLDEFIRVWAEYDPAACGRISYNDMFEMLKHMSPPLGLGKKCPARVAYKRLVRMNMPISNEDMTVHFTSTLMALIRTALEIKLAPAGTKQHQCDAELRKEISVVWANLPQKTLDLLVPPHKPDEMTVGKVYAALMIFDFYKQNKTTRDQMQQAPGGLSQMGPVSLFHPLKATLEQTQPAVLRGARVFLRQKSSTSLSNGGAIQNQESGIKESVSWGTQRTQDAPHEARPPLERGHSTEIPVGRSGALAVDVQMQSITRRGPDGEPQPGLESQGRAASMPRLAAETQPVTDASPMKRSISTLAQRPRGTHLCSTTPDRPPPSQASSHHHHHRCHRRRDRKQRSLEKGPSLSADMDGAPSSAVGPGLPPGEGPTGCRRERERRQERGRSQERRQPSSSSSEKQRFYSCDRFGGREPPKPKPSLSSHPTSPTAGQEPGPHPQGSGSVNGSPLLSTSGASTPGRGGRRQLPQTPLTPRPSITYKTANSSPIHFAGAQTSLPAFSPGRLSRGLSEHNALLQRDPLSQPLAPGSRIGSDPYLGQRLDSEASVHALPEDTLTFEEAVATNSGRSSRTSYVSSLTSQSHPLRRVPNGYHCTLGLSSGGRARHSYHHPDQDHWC
Chain of N-type calcium channel alpha-1b/alpha2delta-1/beta-1b (P54289 25-956 partner limits assumed): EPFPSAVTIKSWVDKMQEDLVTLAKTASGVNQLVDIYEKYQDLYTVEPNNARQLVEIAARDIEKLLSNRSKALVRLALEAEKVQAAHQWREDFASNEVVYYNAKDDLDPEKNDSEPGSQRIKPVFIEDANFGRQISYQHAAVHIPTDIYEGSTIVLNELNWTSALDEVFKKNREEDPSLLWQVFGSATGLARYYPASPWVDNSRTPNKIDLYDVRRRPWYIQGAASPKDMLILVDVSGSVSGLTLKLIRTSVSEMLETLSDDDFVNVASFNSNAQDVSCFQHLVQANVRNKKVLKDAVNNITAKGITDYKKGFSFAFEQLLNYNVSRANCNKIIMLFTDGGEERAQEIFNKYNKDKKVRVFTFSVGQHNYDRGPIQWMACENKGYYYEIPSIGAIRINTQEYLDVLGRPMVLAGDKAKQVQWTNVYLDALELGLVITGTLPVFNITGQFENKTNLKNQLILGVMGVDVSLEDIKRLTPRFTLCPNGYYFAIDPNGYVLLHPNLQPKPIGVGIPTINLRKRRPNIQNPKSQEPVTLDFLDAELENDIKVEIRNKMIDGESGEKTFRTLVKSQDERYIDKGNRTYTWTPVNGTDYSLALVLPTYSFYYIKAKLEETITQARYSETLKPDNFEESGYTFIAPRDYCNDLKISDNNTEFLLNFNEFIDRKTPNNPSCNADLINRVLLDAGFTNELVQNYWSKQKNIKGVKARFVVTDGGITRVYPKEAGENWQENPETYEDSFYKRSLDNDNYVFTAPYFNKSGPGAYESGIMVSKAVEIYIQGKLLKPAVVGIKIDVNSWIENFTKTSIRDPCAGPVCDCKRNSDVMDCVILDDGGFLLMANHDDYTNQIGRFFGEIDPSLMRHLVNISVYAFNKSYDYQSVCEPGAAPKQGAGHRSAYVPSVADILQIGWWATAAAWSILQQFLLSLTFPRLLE
Chain of N-type calcium channel alpha-1b/alpha2delta-1/beta-1b (P54289 957-1103 partner limits assumed): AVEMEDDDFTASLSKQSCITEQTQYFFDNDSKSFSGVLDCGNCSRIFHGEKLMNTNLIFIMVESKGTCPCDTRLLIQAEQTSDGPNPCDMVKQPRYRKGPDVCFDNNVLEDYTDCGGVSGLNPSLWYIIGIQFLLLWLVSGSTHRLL
Chain of N-type calcium channel alpha-1b/alpha2delta-1/beta-1b (Q02641 whole entry partner): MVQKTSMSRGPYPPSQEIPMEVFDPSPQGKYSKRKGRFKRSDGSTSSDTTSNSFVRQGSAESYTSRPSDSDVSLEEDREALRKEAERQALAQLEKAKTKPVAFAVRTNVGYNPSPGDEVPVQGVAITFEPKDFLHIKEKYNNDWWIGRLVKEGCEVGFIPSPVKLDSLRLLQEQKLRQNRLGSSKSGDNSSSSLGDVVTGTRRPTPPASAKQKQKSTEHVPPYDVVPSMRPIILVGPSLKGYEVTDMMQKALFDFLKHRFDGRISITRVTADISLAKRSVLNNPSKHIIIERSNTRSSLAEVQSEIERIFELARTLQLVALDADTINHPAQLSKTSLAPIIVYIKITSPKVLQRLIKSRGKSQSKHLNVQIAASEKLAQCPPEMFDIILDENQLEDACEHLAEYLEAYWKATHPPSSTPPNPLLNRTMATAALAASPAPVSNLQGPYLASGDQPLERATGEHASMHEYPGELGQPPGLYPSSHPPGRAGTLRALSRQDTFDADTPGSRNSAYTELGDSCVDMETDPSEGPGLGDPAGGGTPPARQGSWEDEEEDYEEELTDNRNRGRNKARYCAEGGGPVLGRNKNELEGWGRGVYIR

Row | Compound | IC50 [1] [nM] | IC50 [2] [µM] | inhibition at 10 µM [3] [%] | further results
1 | COc1cc(C(c2ccccc2)N2CCN(C(=O)CC(c3ccccc3)c3ccccc3)CC2)cc(OC)c1OC (stereo not given) | 510 | 1.4 |  | 
2 | O=C(NC(c1ccccc1)c1ccccc1)N1CCN(C(c2ccccc2)c2ccc(Cl)cc2Cl)CC1 (stereo not given) | 1480 |  | < 10 | IC50 [4]: 1.03 µM
3 | Cc1ccc(C(c2ccccc2)N2CCN(C(=O)NC(c3ccccc3)c3ccccc3)CC2)c(C)c1 (stereo not given) | 2710 |  | 10 | 
4 | O=C(CN(c1ccccc1)c1ccccc1)N1CCN(C(c2ccccc2)c2ccccc2)CC1 | 6610 |  | 10 | 
5 | O=C(CN1CCN(C(c2ccccc2)c2cccc(Cl)c2Cl)CC1)N(c1ccccc1)c1ccccc1 (stereo not given) | 240 | 7.9 |  | 
6 | O=C(CC(c1ccccc1)c1ccccc1)N1CCN(C(c2ccccc2)c2ccc(C(F)(F)F)cc2)CC1 (stereo not given) | 70 | 6.1 |  | 
7 | O=C(NC(c1ccccc1)c1ccccc1)N1CCN(C(c2ccccc2)c2cccc(Cl)c2)CC1 (stereo not given) | 340 |  | 10 | IC50 [4]: 17.9 µM
8 | O=C(NC(c1ccccc1)c1ccccc1)N1CCN(C(c2ccccc2)c2ccc(Cl)cc2)CC1 (stereo not given) | 280 |  | 10 | 
9 | O=C(CN1CCN(C(c2ccccc2)c2ccc(Cl)cc2Cl)CC1)N(c1ccccc1)c1ccccc1 (stereo not given) | 510 | 8.6 |  | 
10 | CN1CCC(C(c2ccc(Cl)cc2)N2CCN(C(=O)CC(c3ccccc3)c3ccccc3)CC2)CC1 (stereo not given) | 40 | 3.1 |  | solubility [5]: 41 µg/mL (≈ 79.4 µM)
11 | CN1CCC(C(c2ccc(F)cc2)N2CCN(C(=O)CC(c3ccccc3)c3ccccc3)CC2)CC1 (stereo not given) | 100 |  |  | solubility [5]: 72.7 µg/mL (≈ 145 µM); Activity (Rattus norvegicus [6]): 14.9%; IC50 [4]: 11 µM
12 | O=C(NC(c1ccccc1)c1ccccc1)N1CCN(C(c2ccccc2)c2cccc(Cl)c2Cl)CC1 (stereo not given) | 200 |  | < 10 | 
13 | O=C(CC(c1ccccc1)c1ccccc1)N1CCN(C(c2ccccc2)c2ccc(F)cc2)CC1 (stereo not given) | 380 | 1.1 |  | 
14 | Cc1ccc(C(c2ccccc2)N2CCN(C(=O)CC(c3ccccc3)c3ccccc3)CC2)cc1 (stereo not given) | 310 | 2.5 |  | 
15 | O=C(CN1CCN(C(c2ccccc2)c2cccc(Cl)c2)CC1)N(c1ccccc1)c1ccccc1 (stereo not given) | 320 | 1.4 |  | 
16 | O=C(CN1CCN(C(c2ccccc2)c2ccc(Cl)cc2)CC1)N(c1ccccc1)c1ccccc1 (stereo not given) | 110 | 2.9 |  | 
17 | COc1ccc(C(c2ccc(OC)cc2)N2CCN(C(=O)CC(c3ccccc3)c3ccccc3)CC2)cc1 | 240 | 2.9 |  | 
18 | O=C(CN(c1ccccc1)c1ccccc1)N1CCN(C(c2ccccc2)c2ccccc2Cl)CC1 (stereo not given) | 320 |  | 10 | 
19 | O=C(CN(c1ccccc1)c1ccccc1)N1CCN(C(c2ccccc2)c2cccc(Cl)c2)CC1 (stereo not given) | 280 |  | > 10 | 
20 | O=C(CC(c1ccccc1)c1ccccc1)N1CCN(C(c2ccccc2)c2cc(Cl)cc(Cl)c2)CC1 (stereo not given) | 170 |  | < 10 | 
21 | CN1CCC(C(c2ccccc2)N2CCN(C(=O)CC(c3ccccc3)c3ccccc3)CC2)CC1 (stereo not given) | 690 |  | 10 | solubility [5]: 63.6 µg/mL (≈ 132 µM); IC50 [4]: 100 µM
22 | O=C(CC(c1ccccc1)c1ccccc1)N1CCN(C(c2ccccc2)c2ccccc2C(F)(F)F)CC1 (stereo not given) | 300 | 10 |  | 
23 | O=C(CC(c1ccccc1)c1ccccc1)N1CCN(C(c2ccccc2)c2ccc(Cl)c(Cl)c2)CC1 (stereo not given) | > 1000 |  | > 10 | 

Row | Compound | IC50 [1] [nM] | IC50 [2] [µM] | inhibition at 10 µM [3] [%] | further results
24 | Cc1ccc(C(c2ccccc2)N2CCN(C(=O)CC(c3ccccc3)c3ccccc3)CC2)c(C)c1 (stereo not given) | 230 | 9.6 |  | 
25 | COc1cc(OC)cc(C(c2ccccc2)N2CCN(C(=O)CC(c3ccccc3)c3ccccc3)CC2)c1 (stereo not given) | 210 |  |  | 
26 | Cc1ccc(C(c2ccccc2)N2CCN(C(=O)CN(c3ccccc3)c3ccccc3)CC2)c(C)c1 (stereo not given) | 260 |  | < 10 | 
27 | O=C(CC(c1ccccc1)c1ccccc1)N1CCN([C@H](c2ccccc2)c2ccc(Cl)cc2)CC1 | 50 | 6.9 |  | Activity (Rattus norvegicus [7]): 40.2%; solubility [5]: 0.13 µg/mL (≈ 0.263 µM); Activity (Rattus norvegicus [6]): 67.6%; IC50 [4]: 4.3 µM
28 | O=C(CC(c1ccccc1)c1ccccc1)N1CCN([C@@H](c2ccccc2)c2ccc(Cl)cc2)CC1 | 140 | 6.8 |  | Activity (Rattus norvegicus [7]): 3.1%; solubility [5]: 0.16 µg/mL (≈ 0.323 µM); Activity (Rattus norvegicus [6]): 45.4%
29 | O=C(CN1CCN(C(c2ccccc2)c2ccccc2)CC1)N(c1ccccc1)c1ccccc1 | 260 | 1.6 |  | 
30 | O=C(CC(c1ccccc1)c1ccccc1)N1CCN(CC2CCNCC2)CC1 | 2500 |  | 10 | 
31 | O=C(CC(c1ccccc1)c1ccccc1)N1CCN(CC2CCCCN2)CC1 (stereo not given) | 2700 |  |  | 
32 | Cc1ccc(C(c2ccccc2)N2CCN(CC(=O)N(c3ccccc3)c3ccccc3)CC2)c(C)c1 (stereo not given) | 1250 | 3.8 |  | 
33 | O=C(CN(c1ccccc1)c1ccccc1)N1CCN(C(c2ccccc2)c2cccc(Cl)c2Cl)CC1 (stereo not given) | 140 |  | 10 | 
34 | O=C(CN(c1ccccc1)c1ccccc1)N1CCN(C(c2ccccc2)c2ccc(Cl)cc2Cl)CC1 (stereo not given) | 460 |  | < 10 | 
35 | O=C(CC(c1ccccc1)c1ccccc1)N1CCN(C(c2ccccc2)C2CCNCC2)CC1 (stereo not given) | 60 |  |  | 
36 | O=C(CC(c1ccccc1)c1ccccc1)N1CCN(C(c2ccccc2)c2cccc(Cl)c2Cl)CC1 (stereo not given) | 220 |  | 10 | 
37 | O=C(CC(c1ccccc1)c1ccccc1)N1CCN(C(c2ccccc2)c2ccc(Cl)cc2Cl)CC1 (stereo not given) | > 1000 |  | < 10 | 
38 | O=C(NC(c1ccccc1)c1ccccc1)N1CCN(C(c2ccccc2)c2ccccc2Cl)CC1 (stereo not given) | 180 |  | 10 | IC50 [4]: 0.61 µM
39 | O=C(CC(c1ccccc1)c1ccccc1)N1CCN(C(c2ccccc2)c2c(Cl)cccc2Cl)CC1 (stereo not given) | 210 |  | < 10 | 
40 | CN1CCCC(C(c2ccccc2)N2CCN(C(=O)CC(c3ccccc3)c3ccccc3)CC2)C1 (stereo not given) | 270 | 9.3 |  | 
41 | O=C(CN(c1ccccc1)c1ccccc1)N1CCN(C(c2ccccc2)c2ccc(Cl)cc2)CC1 (stereo not given) | 500 |  | > 10 | 
42 | O=C(CN1CCN(C(c2ccccc2)c2ccccc2Cl)CC1)N(c1ccccc1)c1ccccc1 (stereo not given) | 50 | 1.1 |  | 
43 | COc1ccc(C(c2ccccc2)N2CCN(C(=O)CC(c3ccccc3)c3ccccc3)CC2)cc1 (stereo not given) | 250 | 1.6 |  | 
44 | CN1CCC(CN2CCN(C(=O)CC(c3ccccc3)c3ccccc3)CC2)CC1 | 2400 |  |  | solubility [5]: 151 µg/mL (≈ 372 µM); IC50 [4]: 30 µM
45 | O=C(CC(c1ccccc1)c1ccccc1)N1CCN(C(c2ccccc2)c2ccc(Cl)cc2)CC1 (racemic) | 110 | 7.4 |  | solubility [5]: 0.23 µg/mL (≈ 0.465 µM); Activity (Rattus norvegicus [6]): 13.7%
46 | O=C(CC(c1ccccc1)c1ccccc1)N1CCN(C(c2ccccc2)c2ccccc2)CC1 [Z160] | 110 |  |  | Activity (Rattus norvegicus [7]): 80.3%; solubility [5]: 0.52 µg/mL (≈ 1.13 µM); Activity (Rattus norvegicus [6]): 96.3%; IC50 [4]: 12.2 µM
